For 18 compounds, CC50 and EC50 results are on record in ChEMBL document CHEMBL3351523 (Bioorg Med Chem, 2014).

SMILES strings stand for the structures.

A word on the CC50: it is the concentration giving 50% cytotoxicity. As usually defined, the EC50 is the concentration at which the effect is half-maximal.

Series [1] can be described thus: Cytotoxicity against mock-infected human MT4 cells after 96 hrs by MTT assay. Type of series: cell-based. The method, boiled down: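 Exponentially growing MT-4 cells were seeded at 1 × 10^5 cells/mL in RPMI-1640 with 10% FBS and held at 37 °C, 5% CO2 with serial compound dilutions. Viability was read by MTT after 96 h. CC50 from linear regression against untreated controls.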
(In general: Tetrazolium assays rely on reduction of a dye to a coloured formazan, in cell work by metabolically active cells.)

The test system of series [2] is Human immunodeficiency virus 1. Nature of the series: Antiviral activity against HIV1 infected in human MT4 cells assessed as inhibition of virus-induced cytopathogenicity after 4 days by MTT assay. Particulars: Human immunodeficiency virus 1, MT4, 96 h. Type of series: functional, organism-based. Put shortly: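 MT-4 cells (1 × 10^4/well in RPMI) were infected acutely with HIV-1 IIIB, 100 CCID50 (m.o.i. 0.01), with serial dilutions from 100 µM, 1:5. After 4 days at 37 °C, protection from virus-induced cytopathogenicity was read by MTT. EC50 came from linear regression against untreated controls.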

Series [3] in a line: Cytotoxicity against mock-infected MDBK cells after 48 to 96 hrs by MTT assay. Type of series: cell-based, Bos taurus. The settings on record: cattle. The method, boiled down:
(§1)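 Mock-infected MDBK (6 × 10^5 cells/mL; MEM-E, 10% horse serum, 1 mM pyruvate) or BHK (1 × 10^6 cells/mL; MEM-E, 10% FBS) cells were incubated at 37 °C, 5% CO2 with serial dilutions from 100 µM, 1:5. Viability by MTT after 48–96 h. CC50 from linear regression against untreated controls.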

In another series the test system is Poliovirus 1. Nature of the series: Antiviral activity against Poliovirus type 1 Sabin strain infected in african green monkey Vero 76 cells assessed as reduction in plaque number after 2 days by plaque reduction assay. Type of series: functional, organism-based. Particulars: Enterovirus C, 48 h.
The next series deals with Reovirus sp. Nature of the series: Antiviral activity against Reovirus type-1 infected in BHK21 cells assessed as inhibition of virus-induced cytopathogenicity after 3 to 4 days by MTT assay. Particulars: BHK-21. Type of series: functional, organism-based. Background: Protection from cytopathic effect is a common read-out in antiviral testing.
In series [4] the test system is Respiratory syncytial virus. The experiment in a line: Antiviral activity against Respiratory syncytial virus infected in african green monkey Vero 76 cells assessed as reduction in plaque number after 5 days by plaque reduction assay. Type of series: functional, organism-based. Particulars: human respiratory syncytial virus, 120 h. (Plaque reduction counts the foci of infection that form in a cell layer.)

The subject of a further series is Coxsackievirus B5. The experiment in a line: Antiviral activity against Coxsackievirus B5 infected in african green monkey Vero 76 cells assessed as reduction in plaque number after 3 days by plaque reduction assay. The settings on record: Enterovirus B, 72 h. The format is functional, organism-based.
The nature of series [5]: Cytotoxicity against mock-infected african green monkey Vero 76 cells after 48 to 96 hrs by MTT assay. The format is cell-based. The settings on record: chlorocebus sabaeus, mock-infected Vero 76 cells.
A short description of series [6]: Cytotoxicity against mock-infected BHK21 cells after 48 to 96 hrs by MTT assay. Type of series: functional. The settings on record: Mesocricetus auratus, BHK-21. The method, boiled down:
as §1

The next series relates to Vaccinia virus. The experiment in a line: Antiviral activity against Vaccinia Virus infected in african green monkey Vero 76 cells assessed as reduction in plaque number after 3 days by plaque reduction assay. The format is functional, organism-based. Particulars: Orthopoxvirus vaccinia, 72 h.
In series [7] the test system is Vesicular stomatitis virus. Nature of the series: Antiviral activity against Vesicular stomatitis virus infected in african green monkey Vero 76 cells assessed as reduction in plaque number after 2 days by plaque reduction assay. The settings on record: 48 h. The format is functional, organism-based.
In the next series the test system is Yellow fever virus. The experiment in a line: Antiviral activity against Yellow fever virus infected in BHK21 cells assessed as inhibition of virus-induced cytopathogenicity after 3 to 4 days by MTT assay. The settings on record: BHK-21. Type of series: functional, organism-based.
For a further series, the system named is Human alphaherpesvirus 1. The experiment in a line: Antiviral activity against HSV1 infected in african green monkey Vero 76 cells assessed as reduction in plaque number after 3 days by plaque reduction assay. The format is functional, organism-based. Particulars: Human alphaherpesvirus 1, Vero, 72 h.
For series [8], the system named is Bovine viral diarrhea virus 1. Nature of the series: Antiviral activity against Bovine viral diarrhea virus infected in MDBK cells assessed as inhibition of virus-induced cytopathogenicity after 3 to 4 days by MTT assay. The format is functional, organism-based. The settings on record: Bovine viral diarrhea virus isolates and strains.

For the compound `ClC1(Cl)C2CCOC21n1cnc2ccccc21` (stereo not drawn), the midpoint of cytotoxicity in [1], the CC50 at 96 h, lay at 33 µM. Also, in [2], the EC50 was over 100 µM.

As to `COc1ccc(-c2nc3cc(Cl)ccc3n2[C@@H]2CCCN3CCCC[C@H]23)cc1`, the CC50 in series [3], in series [5] and in series [6] was over 100 µM in each case. In [1], this compound returned a CC50 at 96 h of over 100 µM. Further, the EC50 (with Poliovirus 1; in the series on Reovirus sp.; in [4]; with Coxsackievirus B5; in series [2]; in the series on Vaccinia virus) was over 100 µM each time. In addition, the EC50 (in series [7]; in the series on Yellow fever virus; in the series on Human alphaherpesvirus 1; in series [8]) was over 100 µM throughout.

`CCCCn1c(-c2ccc(OC)cc2)nc2cc(C(F)(F)F)ccc21`: the values for the CC50 in series [3], in series [5] and in [6] were 22 µM, 80 µM and 35 µM, respectively. The CC50 at 96 h in series [1] is over 100 µM. Also, the concentration giving a half-maximal response (EC50) was 25 µM with Poliovirus 1; over 100 µM in the series on Reovirus sp.; over 100 µM in series [4]; over 100 µM with Coxsackievirus B5; over 100 µM in series [2]; over 100 µM with Vaccinia virus. In addition, the EC50 (in [7]; in the series on Yellow fever virus; in the series with Human alphaherpesvirus 1; in [8]) was over 100 µM throughout.

Take `FC(F)(F)c1ccc2c(c1)nc(Cc1ccc(Cl)c(Cl)c1)n2C[C@@H]1CCCN2CCCC[C@H]12`: the CC50 was 37 µM in series [3], over 100 µM in [5] and over 100 µM in series [6]. Moreover, in [1], the CC50 at 96 h is over 100 µM. The EC50 (in the series on Poliovirus 1; in the series on Reovirus sp.; in series [4]; with Coxsackievirus B5; in series [2]; in the series on Vaccinia virus) was over 100 µM throughout. The 50% effective concentration (EC50) (in series [7]; with Yellow fever virus; in the series with Human alphaherpesvirus 1; in series [8]) was over 100 µM throughout.

In the case of `FC(F)(F)c1ccc2c(c1)nc(CC1=CCCC1)n2C[C@@H]1CCCN2CCCC[C@H]12`, the CC50 was 50 µM in [3], over 100 µM in [5] and 30 µM in series [6]. The CC50 at 96 h in [1] came out at 5 µM. Besides, the concentration for a half-maximal effect (EC50) (with Poliovirus 1; in the series on Reovirus sp.; in series [4]; with Coxsackievirus B5; in series [2]; in the series with Vaccinia virus) was over 100 µM each time. The EC50 was over 100 µM in [7], over 100 µM in the series on Yellow fever virus, 30 µM in the series with Human alphaherpesvirus 1 and over 100 µM in [8].

On to `FC(F)(F)c1ccc2[nH]c(C3CCCCO3)nc2c1` (stereo not drawn), for which the CC50 in [3], in series [5] and in [6] was over 100 µM in each case. The midpoint of cytotoxicity in [1], the CC50 at 96 h, lay at 97 µM. The half-maximal effective concentration (EC50) (with Poliovirus 1; with Reovirus sp.; in [2]; in series [7]; with Yellow fever virus; in the series with Human alphaherpesvirus 1) was over 100 µM in each case. In addition, the EC50 in series [8] is over 100 µM.

For the compound `CC1(c2nc3cc(Cl)c(Cl)cc3[nH]2)CCC(CO)C(C)(C)O1` (stereo not drawn), the CC50 in series [3], in series [5] and in [6] was over 100 µM throughout. For the same compound, the CC50 at 96 h in series [1] is 33 µM. Moreover, the EC50 is 12 µM in the series on Poliovirus 1; over 100 µM with Reovirus sp.; over 100 µM in series [2]; over 100 µM in series [7]; over 100 µM with Yellow fever virus; 60 µM in the series on Human alphaherpesvirus 1. The EC50 in series [8] came to 46 µM.

As to `c1ccc2c(c1)ncn2C1CCCCO1` (stereo not drawn), the cytotoxic concentration (CC50) in series [3] and in series [6] was over 100 µM in each case. This compound returned a half-maximal cytotoxic concentration (CC50) at 96 h in series [1] of over 100 µM. Moreover, the EC50 (in [2]; in the series with Yellow fever virus; in [8]) was over 100 µM each time.

Take `CC1(c2nc3ccccc3[nH]2)CCC(C#N)C(C)(C)O1` (stereo not drawn): the cytotoxic concentration (CC50) in series [3], in series [5] and in [6] was over 100 µM in each case. In addition, the CC50 at 96 h in series [1] was over 100 µM. Moreover, the EC50 (in the series on Poliovirus 1; with Reovirus sp.; in [2]; in series [7]; with Yellow fever virus; with Human alphaherpesvirus 1) was over 100 µM in each case. For the same compound, the EC50 in [8] was over 100 µM.

As to `Clc1cc2ncn(C3CCCO3)c2cc1Cl` (stereo not drawn), the CC50 in series [3] and in [6] was over 100 µM each time. In [1], this compound registered a CC50 at 96 h of over 100 µM. Besides, the EC50 (with Reovirus sp.; in [2]; in the series with Yellow fever virus; in [8]) was over 100 µM in each case.

For `CC1(c2nc3ccccc3[nH]2)CCC(C(N)=O)C(C)(C)O1` (stereo not drawn), the CC50 in series [3], in series [5] and in [6] was over 100 µM throughout. In addition, the CC50 at 96 h in series [1] was over 100 µM. In addition, the EC50 (in the series on Poliovirus 1; in the series with Reovirus sp.; in series [2]; in series [7]; in the series on Yellow fever virus; in the series on Human alphaherpesvirus 1) was over 100 µM each time. Also, in series [8], the EC50 was over 100 µM.

As for `O=C1Nc2ccc(Cl)cc2[C@@](C#CC2CC2)(C(F)(F)F)O1` [EFAVIRENZ], the half-maximal cytotoxic concentration (CC50) at 96 h in [1] was found to be 38 µM.

With `c1ccc2[nH]c(C3CCCCO3)nc2c1` (stereo not drawn), the CC50 in series [3], in series [5] and in series [6] was over 100 µM in each case. The CC50 at 96 h in series [1] was over 100 µM. In addition, the EC50 (in the series on Poliovirus 1; in the series on Reovirus sp.; in series [2]; in series [7]; with Yellow fever virus; in the series with Human alphaherpesvirus 1) was over 100 µM each time. For the same compound, in series [8], the EC50 is over 100 µM.

In the case of `Nc1nc2c(ncn2COCCO)c(=O)[nH]1` [ACYCLOVIR], the CC50 in series [3], in series [5] and in [6] was over 100 µM throughout. Besides, in series [1], the CC50 at 96 h was over 100 µM. Also, the EC50 (in the series with Poliovirus 1; in the series with Reovirus sp.; in series [4]; in the series on Coxsackievirus B5; in the series on Vaccinia virus; in [7]) was over 100 µM throughout. Further, the EC50 was over 100 µM in the series with Yellow fever virus, 1.2 µM in the series with Human alphaherpesvirus 1 and over 100 µM in series [8].

For the compound `O=C1c2ccccc2-n2c(nc3cccnc32)CN1C[C@@H]1CCCN2CCCC[C@H]12`, the CC50 in series [3] is 91 µM; in series [5], over 90 µM; in series [6], 37 µM. In series [1], this compound had a CC50 at 96 h of 31 µM. The EC50 (in the series with Poliovirus 1; in series [4]; in the series with Coxsackievirus B5; in [2]; with Vaccinia virus; in [7]) was over 100 µM throughout. For the same compound, the EC50 is over 100 µM in the series on Yellow fever virus and 17 µM in series [8].

For the compound `Clc1cc2nc(C3CCCO3)[nH]c2cc1Cl` (stereo not drawn), the CC50 in series [3] and in series [6] was over 100 µM in each case. Moreover, the EC50 (in the series on Yellow fever virus; in [8]) was over 100 µM throughout.

In the case of `Clc1ccc2[nH]c(C3CCCCO3)nc2c1` (stereo not drawn), the CC50 in [3], in series [5] and in series [6] was over 100 µM each time. Further, in series [1], the CC50 at 96 h was over 100 µM. The EC50 in the series with Poliovirus 1 is 20 µM; with Reovirus sp., over 100 µM; in series [2] it was over 100 µM; in [7] it was over 100 µM; with Yellow fever virus, over 100 µM; in the series on Human alphaherpesvirus 1, over 100 µM. For the same compound, in [8], the EC50 is over 100 µM.

As to `Clc1cc2nc(C3CCCCO3)[nH]c2cc1Cl` (stereo not drawn), the half-maximal cytotoxic concentration (CC50) in series [3], in [5] and in series [6] was over 100 µM in each case. For the same compound, the CC50 at 96 h in series [1] came to 6 µM. Also, the EC50 with Poliovirus 1 is 60 µM; in the series on Reovirus sp. it was over 100 µM; in [2], over 100 µM; in series [7] it was over 100 µM; with Yellow fever virus it was over 100 µM; in the series with Human alphaherpesvirus 1 it was over 100 µM. For the same compound, in series [8], the concentration giving a half-maximal response (EC50) is over 100 µM.
